The source of these data is ChEMBL document CHEMBL4014350, “Alkoxyurea-Based Histone Deacetylase Inhibitors Increase Cisplatin Potency in Chemoresistant Cancer Cell Lines” (J Med Chem, 2017).

SMILES strings stand for the structures.

The target in test [1] is T1, Protein deacetylase HDAC6 (Homo sapiens, UniProt Q9UBN7).
T1 sequence (Q9UBN7 whole entry): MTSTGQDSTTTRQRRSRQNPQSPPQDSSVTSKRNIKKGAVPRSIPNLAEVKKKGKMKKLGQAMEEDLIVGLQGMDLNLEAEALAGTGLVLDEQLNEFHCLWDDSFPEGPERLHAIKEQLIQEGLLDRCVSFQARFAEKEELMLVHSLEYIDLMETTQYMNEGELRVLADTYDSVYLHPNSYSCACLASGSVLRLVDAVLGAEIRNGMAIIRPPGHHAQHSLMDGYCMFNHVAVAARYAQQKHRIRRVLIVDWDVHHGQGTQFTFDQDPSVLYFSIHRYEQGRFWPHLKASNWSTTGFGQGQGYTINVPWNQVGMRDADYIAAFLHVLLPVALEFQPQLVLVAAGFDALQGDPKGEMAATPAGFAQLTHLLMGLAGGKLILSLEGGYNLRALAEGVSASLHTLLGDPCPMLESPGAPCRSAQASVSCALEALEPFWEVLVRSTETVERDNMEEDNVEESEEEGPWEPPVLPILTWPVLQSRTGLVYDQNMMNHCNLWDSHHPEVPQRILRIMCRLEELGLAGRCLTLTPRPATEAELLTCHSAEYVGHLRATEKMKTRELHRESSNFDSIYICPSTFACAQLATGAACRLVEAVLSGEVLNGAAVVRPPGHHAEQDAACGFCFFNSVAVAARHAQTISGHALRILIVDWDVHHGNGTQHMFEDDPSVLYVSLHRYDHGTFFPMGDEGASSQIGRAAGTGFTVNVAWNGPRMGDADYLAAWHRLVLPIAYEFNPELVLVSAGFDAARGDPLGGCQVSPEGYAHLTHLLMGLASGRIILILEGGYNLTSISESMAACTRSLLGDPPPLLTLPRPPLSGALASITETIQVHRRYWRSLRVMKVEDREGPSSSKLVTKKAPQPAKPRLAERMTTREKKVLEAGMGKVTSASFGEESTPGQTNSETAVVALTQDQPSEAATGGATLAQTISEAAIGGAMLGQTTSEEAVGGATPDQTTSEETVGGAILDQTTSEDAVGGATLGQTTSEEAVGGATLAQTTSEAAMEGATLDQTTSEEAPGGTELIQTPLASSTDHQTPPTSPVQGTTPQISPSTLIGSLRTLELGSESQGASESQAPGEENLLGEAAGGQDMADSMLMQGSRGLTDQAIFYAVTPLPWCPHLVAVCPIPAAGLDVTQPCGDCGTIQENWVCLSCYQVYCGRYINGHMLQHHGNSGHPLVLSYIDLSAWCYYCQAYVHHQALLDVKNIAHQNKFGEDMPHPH
Put plainly: Inhibition of full length human recombinant N-terminal GST-tagged HDAC6 expressed in baculovirus infected sf9 cells Z-(Ac)Lys-AMC as substrate measured after 90 mins by fluorescence assay.

Test [2] deals with CAL-27. Put plainly: Potentiation of 0.316 uM cisplatin-induced cytotoxicity against human CAL27 cells assessed as decrease in cell viability by measuring combination index at 700 uM preincubated for 48 hrs followed by cisplatin treatment measured after 72 hrs by MTT assay. The class given is functional. Conditions: in the assay text read “at 700 nM” for “at 700 uM”. In outline:
(§1)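 Cal27 and cisplatin-resistant Cal27CisR cells were preincubated with the HDAC inhibitor for 48 h, then given cisplatin in combination. Viability was read by MTT after 72 h. The combination index was computed by the Chou–Talalay method: CI > 1 is antagonism, CI = 1 is additive, and CI < 0.9 is synergism. Points with fraction affected below 0.20 were flagged.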
For orientation: Tetrazolium dyes change colour on reduction, which living cells bring about.

Test [3] deals with CAL-27. The experiment in a line: Potentiation of 0.316 uM cisplatin-induced cytotoxicity against human CAL27 cells assessed as decrease in cell viability by measuring combination index at 400 uM preincubated for 48 hrs followed by cisplatin treatment measured after 72 hrs by MTT assay. The class given is functional. The conditions noted are these: in the assay text read “at 400 nM” for “at 400 uM”. In outline: as §1

Test [4] relates to CAL-27. The experiment in a line: Potentiation of 0.5 uM cisplatin-induced cytotoxicity against human CAL27 cells assessed as decrease in cell viability by measuring combination index at 300 uM preincubated for 48 hrs followed by cisplatin treatment measured after 72 hrs by MTT assay. It counts as functional. The conditions noted are these: in the assay text read “at 300 nM” for “at 300 uM”. Put shortly: as §1

The subject of test [5] is CAL-27. Put plainly: Potentiation of 0.316 uM cisplatin-induced cytotoxicity against human CAL27 cells assessed as decrease in cell viability by measuring combination index at 200 uM preincubated for 48 hrs followed by cisplatin treatment measured after 72 hrs by MTT assay. The class given is functional. The conditions noted are these: in the assay text read “at 200 nM” for “at 200 uM”. Put shortly:
as §1

Test [6] relates to CAL-27. Put plainly: Potentiation of 0.316 uM cisplatin-induced cytotoxicity against human CAL27 cells assessed as decrease in cell viability by measuring combination index at 300 uM preincubated for 48 hrs followed by cisplatin treatment measured after 72 hrs by MTT assay. The class given is functional. The conditions noted are these: in the assay text read “at 300 nM” for “at 300 uM”. In outline: as §1

The target of test [7] is T2, Histone deacetylase 1/6 (Homo sapiens) (UniProt Q13547+Q9UBN7). The experiment in a line: Inhibition of HDAC1/HDAC6 in human Cal27CisR cells assessed as potentiation of 10 uM cisplatin-induced cytotoxicity by measuring combination index at 100 uM preincubated for 48 hrs followed by cisplatin treatment measured after 72 hrs by MTT assay. It counts as cell-based. Put shortly: (§2)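 Cal27CisR cells preincubated 48 h with the HDAC inhibitor, then exposed to cisplatin for 72 h. Viability read by MTT. Combination index calculated by the Chou–Talalay method: CI > 1 antagonism, CI = 1 additive, CI < 0.9 synergism. Points with fraction affected below 0.20 are flagged. Values are the mean of three experiments.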
T2 sequence (Q13547 whole entry, looked up, one chain of several): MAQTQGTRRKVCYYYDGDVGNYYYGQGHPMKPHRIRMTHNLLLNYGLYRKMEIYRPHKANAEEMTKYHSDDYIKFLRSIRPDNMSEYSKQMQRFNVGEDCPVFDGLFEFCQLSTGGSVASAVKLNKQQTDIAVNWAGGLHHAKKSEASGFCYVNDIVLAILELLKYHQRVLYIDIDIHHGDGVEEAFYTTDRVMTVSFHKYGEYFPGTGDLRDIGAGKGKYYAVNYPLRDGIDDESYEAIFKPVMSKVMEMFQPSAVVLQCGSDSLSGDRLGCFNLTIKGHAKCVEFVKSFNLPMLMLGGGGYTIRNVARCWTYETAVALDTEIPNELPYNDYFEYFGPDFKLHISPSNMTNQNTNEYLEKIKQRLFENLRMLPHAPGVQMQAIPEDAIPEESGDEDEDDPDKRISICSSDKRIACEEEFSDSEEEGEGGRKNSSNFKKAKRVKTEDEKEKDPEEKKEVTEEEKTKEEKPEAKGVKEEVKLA

Test [8] has as its target T2, Histone deacetylase 1/6 (Homo sapiens). Put plainly: Inhibition of HDAC1/HDAC6 in human Cal27CisR cells assessed as potentiation of 10 uM cisplatin-induced cytotoxicity by measuring combination index at 300 uM preincubated for 48 hrs followed by cisplatin treatment measured after 72 hrs by MTT assay. The class given is cell-based. Put shortly:
as §2

Test [9] has the same target. Put plainly: Inhibition of HDAC1/HDAC6 in human Cal27CisR cells assessed as potentiation of cisplatin-induced apoptosis at 0.5 uM preincubated for 48 hrs followed by cisplatin treatment for 6 hrs measured after 24 hrs by propidium iodide dye-based flow cytometry (reference value: 20.3%). Details: scale not given: the % may be the effect or the level left. The class given is cell-based.

Test [10] shares this target. Put plainly: Inhibition of HDAC1/HDAC6 in human Cal27CisR cells assessed as potentiation of 5 uM cisplatin-induced cytotoxicity by measuring combination index at 200 nM preincubated for 48 hrs followed by cisplatin treatment measured after 72 hrs by MTT assay.
The target is the same in test [11]. Put plainly: Inhibition of HDAC1/HDAC6 in human Cal27CisR cells assessed as potentiation of 20 uM cisplatin-induced cytotoxicity by measuring combination index at 100 nM preincubated for 48 hrs followed by cisplatin treatment measured after 72 hrs by MTT assay.
Test [12] shares this target. The experiment in a line: Inhibition of HDAC1/HDAC6 in human Cal27CisR cells assessed as potentiation of 20 uM cisplatin-induced cytotoxicity by measuring combination index at 700 nM preincubated for 48 hrs followed by cisplatin treatment measured after 72 hrs by MTT assay.

For orientation: IC50 means the concentration at which inhibition is half-maximal. Turning to `COc1cc(NC(=O)NOCCCCCC(=O)NO)c2nccc(C)c2c1`, the IC50 in test [1] was 24.8 nM. Moreover, the CI in the test with CAL-27 [2] is 0.68; in the test with CAL-27 [3] it was below 0.2; with CAL-27 [4], below 0.2; in the test on CAL-27 [5], below 0.2; in the test with CAL-27 [6], below 0.2; in [7] it was below 0.2. Also, the CI is 0.43 in test [8], below 0.2 in test [10], 0.73 in [11] and 0.25 in test [12]. Besides, the Activity in test [9] was found to be 59.7%.

Take `COc1cc(NC(=O)NOCCCCCC(=O)NO)c2nc(OC)cc(C)c2c1`: the half-inhibitory concentration (IC50) in [1] worked out at 2.8 nM. Further, the CI in the test with CAL-27 [2] was 0.82; in the test with CAL-27 [3] it was 0.97; with CAL-27 [4], below 0.2; in the test with CAL-27 [5], below 0.2; in the test with CAL-27 [6], below 0.2; in test [7], 0.41. Also, the CI in test [8] turned out to be 0.18; in test [10] it was 0.38; in test [11], 0.34; in test [12], 0.21. The Activity in test [9] was found to be 59.7%.

For the compound `COc1cc(NC(=O)NOCCCCCC(=O)NO)c2ncccc2c1`, the IC50 in test [1] was 6.1 nM. In addition, the CI in test [12] turned out to be 0.37.
